≈ marks a conversion by molar mass, not a printed value.
Assays:
Type in all cases: functional
[1] = system: Mycobacterium tuberculosis; assay: Antitubercular activity against streptomycin-resistant Mycobacterium tuberculosis ATCC 35820 after 5 days by resazurin-based microplate assay; settings: ATCC 35820, 120 h
Outline: (§1)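 Mid-log cultures grown in 7H9 with glycerol, Tween-80 and ADC. Compounds in DMSO were tested two-fold from […] against ~10^5 CFU/mL, 37°C for 5 d. Resazurin was then added for a further 2 d, and fluorescence read at ex 530/em 590 with visual confirmation. MIC was the lowest concentration inhibiting 90% of growth. Final DMSO 0.625%; two-fold variation taken as assay error.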

[2] = system: Mycobacterium tuberculosis; assay: Antitubercular activity against isoniazid-resistant Mycobacterium tuberculosis ATCC 35822 after 5 days by resazurin-based microplate assay; settings: ATCC 35822, 120 h; outline: as §1
[3] = system: Mycobacterium tuberculosis; assay: Antitubercular activity against kanamycin-resistant Mycobacterium tuberculosis ATCC 35827 after 5 days by resazurin-based microplate assay; settings: ATCC 35827, 120 h; outline: as §1
[4] = system: Mycobacterium tuberculosis; assay: Antitubercular activity against ethionamide-resistant Mycobacterium tuberculosis ATCC 35830 after 5 days by resazurin-based microplate assay; settings: ATCC 35830, 120 h; outline: as §1
[5] = system: Mycobacterium tuberculosis; assay: Antitubercular activity against ethambutol-resistant Mycobacterium tuberculosis ATCC 35837 after 5 days by resazurin-based microplate assay; settings: ATCC 35837, 120 h; outline: as §1

| SMILES | MIC90 [1] [µg/mL] | MIC90 [2] [µg/mL] | MIC90 [3] [µg/mL] | MIC90 [4] [µg/mL] | MIC90 [5] [µg/mL] |
| --- | --- | --- | --- | --- | --- |
| CN(CCc1ccccc1)c1n[n+]([O-])c2cc3c(cc2[n+]1[O-])CCC3 | < 0.07 | 0.07 (≈ 0.208 µM) | 0.15 (≈ 0.446 µM) | 0.15 (≈ 0.446 µM) | 0.31 (≈ 0.922 µM) |
| CCNc1n[n+]([O-])c2ccccc2[n+]1[O-] | 1.2 (≈ 5.82 µM) | 1.2 (≈ 5.82 µM) | 1.2 (≈ 5.82 µM) | 1.2 (≈ 5.82 µM) | 1.2 (≈ 5.82 µM) |
| CC(C)(C)Nc1n[n+]([O-])c2ccccc2[n+]1[O-] | 1.2 (≈ 5.12 µM) | 2.5 (≈ 10.7 µM) | 2.5 (≈ 10.7 µM) | 1.2 (≈ 5.12 µM) | 2.5 (≈ 10.7 µM) |
| [O-][n+]1nc(N2CCCC2)[n+]([O-])c2ccccc21 | 0.02 (≈ 0.0861 µM) | 0.31 (≈ 1.33 µM) | 0.31 (≈ 1.33 µM) | 0.31 (≈ 1.33 µM) | 0.31 (≈ 1.33 µM) |
| CCNc1n[n+]([O-])c2cc3c(cc2[n+]1[O-])CCC3 | 0.63 (≈ 2.56 µM) | 1.2 (≈ 4.87 µM) | 1.2 (≈ 4.87 µM) | 1.2 (≈ 4.87 µM) | 1.2 (≈ 4.87 µM) |
| CN(C)c1n[n+]([O-])c2cc3c(cc2[n+]1[O-])CCC3 | < 0.07 | < 0.07 | 0.31 (≈ 1.26 µM) | 0.15 (≈ 0.609 µM) | 0.31 (≈ 1.26 µM) |
| CC1CCCCN1c1n[n+]([O-])c2cc3c(cc2[n+]1[O-])CCC3 (stereo not given) | 0.31 (≈ 1.03 µM) | 0.31 (≈ 1.03 µM) | 0.62 (≈ 2.06 µM) | 0.31 (≈ 1.03 µM) | 0.62 (≈ 2.06 µM) |
| CN(Cc1ccccc1)c1n[n+]([O-])c2cc3c(cc2[n+]1[O-])CCC3 | < 0.07 | < 0.07 | 0.15 (≈ 0.465 µM) | 0.07 (≈ 0.217 µM) | 0.15 (≈ 0.465 µM) |
| CCNc1n[n+]([O-])c2cccc(C)c2[n+]1[O-] | 0.16 (≈ 0.727 µM) | 0.62 (≈ 2.82 µM) | 0.62 (≈ 2.82 µM) | 0.31 (≈ 1.41 µM) | 0.62 (≈ 2.82 µM) |
| [O-][n+]1nc(NC2CCC2)[n+]([O-])c2cc3c(cc21)CCC3 | 0.31 (≈ 1.14 µM) | 1.2 (≈ 4.41 µM) | 1.2 (≈ 4.41 µM) | 0.62 (≈ 2.28 µM) | 0.62 (≈ 2.28 µM) |
| CCNc1n[n+]([O-])c2cc(C)c(OC)cc2[n+]1[O-] | 1.2 (≈ 4.8 µM) | 1.2 (≈ 4.8 µM) | 1.2 (≈ 4.8 µM) | 1.2 (≈ 4.8 µM) | 1.2 (≈ 4.8 µM) |
| [O-][n+]1nc(N2CCCC2)[n+]([O-])c2cc3c(cc21)CCC3 | 0.16 (≈ 0.588 µM) | 0.31 (≈ 1.14 µM) | 0.63 (≈ 2.31 µM) | 0.62 (≈ 2.28 µM) | 0.62 (≈ 2.28 µM) |
| [O-][n+]1nc(N2CCCCC2)[n+]([O-])c2cc3c(cc21)CCC3 | 0.15 (≈ 0.524 µM) | 0.15 (≈ 0.524 µM) | 0.31 (≈ 1.08 µM) | 0.31 (≈ 1.08 µM) | 0.31 (≈ 1.08 µM) |

— ChEMBL document CHEMBL2150981, “Discovery and optimization of benzotriazine di-N-oxides targeting replicating and nonreplicating Mycobacterium tuberculosis” (J Med Chem, 2012)
